Assay results reported in publication PMC3068019 (EMBO Molecular Medicine, 2010).

Legend:
[1] = system: DNAJ (HSJ1b), striatal neurons; conditions: ref Borrell-Pages et al, 2006, cited from earlier work
Caenorhabditis elegans = conditions: ref Borrell-Pages et al, 2006; cited from earlier work
BDNF = conditions: ref Borrell-Pages et al, 2006; cited from earlier work
Q111 cells = assay: 3-NP toxicity, LIVE/DEAD viability assay, Q111 cells; type: cell-based, mouse
HD model mice = conditions: ref Karpuj et al, 2002; Fox et al, 2004; cited from earlier work
DNAJB10 = conditions: ref Karpuj et al, 2002; cited from earlier work
glutathione = conditions: ref Mao et al, 2006; cited from earlier work
Caspase = conditions: ref Bailey & Johnson, 2006; Jeitner et al, 2005; cited from earlier work
PGC-1α = conditions: ref Milnerwood et al, 2010; Okamoto et al, 2009; cited from earlier work
[2] = system: PGC-1α mRNA, Q111 striatal cells; assay: PGC-1α mRNA by quantitative RT-PCR, Q111 cells; type: cell-based, mouse
Procedure, shortened: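 Total RNA (2 µg) from Q7/Q111 striatal cells, run either by TaqMan one-step RNA-to-Ct or by Superscript III reverse transcription followed by TaqMan gene expression assays on real-time PCR. Quantified by the delta-delta CT method, normalised to 18S […].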

## NCCS [cysteamine]
[1]
  DNAJB10 levels: normalize DNAJB10 levels
[1]; striatal neurons in vitro
  DNAJ (HSJ1b) transcription and protein levels: increased
Caenorhabditis elegans
  protection of worms from toxic effects of mhtt: protected worms
BDNF
  trafficking of BDNF: enhanced

## NCCSSCCN [cystamine]
Q111 cells; not shown, cell line not stated
  protection against 3-NP toxicity: protect against 3-NP toxicity
HD model mice
  neuroprotection in HD models: neuroprotective
DNAJB10
  DNAJB10 in treated mice: increased
glutathione
  glutathione levels: increases levels of the versatile antioxidant glutathione
Caspase
  caspase inhibition: caspase inhibition

## CC12CC3CC(C)(C1)CC(N)(C3)C2 [memantine]
PGC-1α
  transcriptional dysregulation of PGC-1α induced by extrasynaptic glutamate: appears to prevent transcriptional dysregulation of PGC-1α

## CC(/C=C/C(=O)NO)=C\[C@@H](C)C(=O)c1ccc(N(C)C)cc1 [TSA, Trichostatin A]
[2]
  effect on PGC-1α mRNA levels: increased the mRNA levels of PGC-1α

## O=C(O)CC[N+](=O)[O-] [3-NP, 3-nitropropionic acid]
Q111 cells; 3-NP 10 mM for 48 h
  toxicity of 3-NP, Q111 compared with Q7 cells: more toxic to Q111 cells than to Q7 cells

## CCCC(=O)O [NaBu, Sodium butyrate]
[2]
  effect on PGC-1α mRNA levels: increased the mRNA levels of PGC-1α
